From ChEMBL document CHEMBL1121523, “Aminoglycoside antibiotics. 3. Epimino derivatives of neamine, ribostamycin, and kanamycin B” (1980)
≈ marks a conversion by molar mass, not a printed value.

What was measured:
Format in all cases: functional
Escherichia coli [1] = test: Minimum inhibitory concentration was measured against Escherichia coli A 20507
Escherichia coli [2] = test: Minimum inhibitory concentration was measured against Escherichia coli A 20507, in combination with Kanamycin A at 8 ug/mL concentration
Summary of the method: (§1)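 The value is the minimum inhibitory concentration of kanamycin A, in µg/mL, against the listed strain. Strains are designated by their inactivating enzyme, e.g. aminoglycoside 3'-phosphotransferase II producers.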

Escherichia coli [3] = test: Minimum inhibitory concentration was measured against Escherichia coli A 20507, in combination with Kanamycin A at specified concentration; summary of the method: as §1
Escherichia coli [4] = test: Minimum inhibitory concentration was measured against Escherichia coli A 20665
Escherichia coli [5] = test: Minimum inhibitory concentration was measured against Escherichia coli A 20665, in combination with Kanamycin A at 8 ug/mL concentration; summary of the method: as §1
Escherichia coli [6] = test: Minimum inhibitory concentration was measured against Escherichia coli A 20665, in combination with Kanamycin A at specified concentration; summary of the method: as §1
Escherichia coli [7] = test: Minimum inhibitory concentration was measured against Escherichia coli A 9632
Escherichia coli [8] = test: Minimum inhibitory concentration was measured against Escherichia coli A 9632, in combination with Kanamycin A at 8 ug/mL concentration; summary of the method: as §1
Pseudomonas aeruginosa [9] = test: Minimum inhibitory concentration was measured against Pseudomonas aeruginosa A 20653 in combination with Kanamycin A at specified concentration.; summary of the method: as §1
Pseudomonas aeruginosa [10] = test: Minimum inhibitory concentration was measured against Pseudomonas aeruginosa A 20653, in combination with Kanamycin A at 8 ug/mL concentration; summary of the method: as §1
Pseudomonas aeruginosa [11] = test: Minimum inhibitory concentration was measured against Pseudomonas aeruginosa A 20653
Providencia rettgeri [12] = test: Minimum inhibitory concentration was measured against Proteus rettgeri A 9637, in combination with Kanamycin A at 8 ug/mL concentration; summary of the method: as §1
Providencia rettgeri [13] = test: Minimum inhibitory concentration was measured against Proteus rettgeri A 9637, in combination with Kanamycin A at specified concentration.; summary of the method: as §1
Pseudomonas aeruginosa [14] = test: Minimum inhibitory concentration was measured against Pseudomonas aeruginosa A 20357, in combination with Kanamycin A at specified concentration.; summary of the method: as §1
Providencia rettgeri [15] = test: Minimum inhibitory concentration was measured against Proteus rettgeri A 21615
Providencia rettgeri [16] = test: Minimum inhibitory concentration was measured against Proteus rettgeri A 21615, in combination with Kanamycin A at 8 ug/mL concentration; summary of the method: as §1
Providencia rettgeri [17] = test: Minimum inhibitory concentration was measured against Proteus rettgeri A 21615, in combination with Kanamycin A at specified concentration.; summary of the method: as §1
Providencia rettgeri [18] = test: Minimum inhibitory concentration was measured against Proteus rettgeri A 9637
Pseudomonas aeruginosa [19] = test: Minimum inhibitory concentration was measured against Pseudomonas aeruginosa A 20357, in combination with Kanamycin A at 8 ug/mL concentration; summary of the method: as §1
Pseudomonas aeruginosa [20] = test: Minimum inhibitory concentration was measured against Pseudomonas aeruginosa A 20357
Escherichia coli [21] = test: Minimum inhibitory concentration was measured against Escherichia coli A 9632, in combination with Kanamycin A at specified concentration; summary of the method: as §1
Escherichia coli [22] = test: Minimum inhibitory concentration was measured against Escherichia coli A 20507, in combination with Kanamycin A at 32 ug/mL concentration
Summary of the method: (§2)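 Kanamycin A was serially diluted in Mueller-Hinton broth with each epimino derivative held at a fixed 32 µg/mL (8 µg/mL also run). The value is the minimum inhibitory concentration of kanamycin A in the combination against Bristol-numbered strains, read for lowering of kanamycin A MIC in resistant strains.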

Pseudomonas aeruginosa [23] = test: Minimum inhibitory concentration was measured against Pseudomonas aeruginosa A 20653 in combination with Kanamycin A at 32 ug/mL concentration; summary of the method: as §2
Pseudomonas aeruginosa [24] = test: Minimum inhibitory concentration was measured against Pseudomonas aeruginosa A 20357, in combination with Kanamycin A at 32 ug/mL concentration; summary of the method: as §2
Providencia rettgeri [25] = test: Minimum inhibitory concentration was measured against Proteus rettgeri A 21615, in combination with Kanamycin A at 32 ug/mL concentration; summary of the method: as §2
Escherichia coli [26] = test: Minimum inhibitory concentration was measured against Escherichia coli A 20665, in combination with Kanamycin A at 32 ug/mL concentration; summary of the method: as §2
Providencia rettgeri [27] = test: Minimum inhibitory concentration was measured against Proteus rettgeri A 9637, in combination with Kanamycin A at 32 ug/mL concentration; summary of the method: as §2

Structure (SMILES)	MIC (Escherichia coli [1])	MIC (Escherichia coli [2])	MIC (Escherichia coli [3])	MIC (Escherichia coli [4])	MIC (Escherichia coli [5])	MIC (Escherichia coli [6])	MIC (Escherichia coli [7])	MIC (Escherichia coli [8])	MIC (Pseudomonas aeruginosa [9])	MIC (Pseudomonas aeruginosa [10])	MIC (Pseudomonas aeruginosa [11])	MIC (Providencia rettgeri [12])	MIC (Providencia rettgeri [13])	MIC (Pseudomonas aeruginosa [14])	MIC (Providencia rettgeri [15])	MIC (Providencia rettgeri [16])	MIC (Providencia rettgeri [17])	MIC (Providencia rettgeri [18])	MIC (Pseudomonas aeruginosa [19])	MIC (Pseudomonas aeruginosa [20])	other results
NCC1OC(OC2C(N)CC(N)C(O)C2O)C2NC2C1O (stereo unspecified)	> 125 mg/L	63 mg/L	32 mg/L	–	–	–	–	–	–	–	–	–	–	–	–	–	–	–	–	–	–
NCC1OC(OC2C(N)CC(N)C(OC3OC(CO)C(O)C(N)C3O)C2O)C2NC2C1O (stereo unspecified)	125 mg/L (≈ 269 µM)	125 mg/L	125 mg/L	125 mg/L (≈ 269 µM)	> 125 mg/L	> 125 mg/L	8 mg/L (≈ 17.2 µM)	0.25 mg/L	> 125 mg/L	> 125 mg/L	125 mg/L (≈ 269 µM)	0.5 mg/L	0.5 mg/L	4 mg/L	> 125 mg/L	125 mg/L	125 mg/L	16 mg/L (≈ 34.4 µM)	4 mg/L	125 mg/L (≈ 269 µM)	–
NC[C@H]1O[C@H](O[C@H]2[C@H](O)[C@@H](O[C@H]3O[C@H](CO)[C@@H](O)[C@H](N)[C@H]3O)[C@H](N)C[C@@H]2N)[C@H](O)[C@@H](O)[C@@H]1O [KANAMYCIN]	> 125 mg/L	–	–	> 125 mg/L	–	–	2 mg/L (≈ 4.13 µM)	–	–	–	> 125 mg/L	–	–	–	125 mg/L (≈ 258 µM)	–	–	≤ 0.25 mg/L	–	–	–
NCC1OC(OC2C(NC(=O)OCc3ccccc3)CC(N)C(O)C2OC2O[C@H](CO)[C@@H](O)[C@H]2O)C2NC2C1O (stereo partly specified)	> 125 mg/L	125 mg/L	63 mg/L	> 125 mg/L	> 125 mg/L	> 125 mg/L	> 125 mg/L	1 mg/L	> 125 mg/L	> 125 mg/L	> 125 mg/L	0.5 mg/L	0.5 mg/L	4 mg/L	> 125 mg/L	125 mg/L	125 mg/L	> 125 mg/L	4 mg/L	> 125 mg/L	MIC (Escherichia coli [21]): 1 mg/L
NCC1OC(OC2C(N)CC(N)C(OC3OC(CO)C(O)C4NC34)C2O)C(N)C(O)C1O (stereo unspecified)	> 125 mg/L	125 mg/L	125 mg/L	> 125 mg/L	> 125 mg/L	> 125 mg/L	63 mg/L (≈ 135 µM)	1 mg/L	> 125 mg/L	> 125 mg/L	> 125 mg/L	0.5 mg/L	0.5 mg/L	4 mg/L	> 125 mg/L	63 mg/L	63 mg/L	> 125 mg/L	4 mg/L	> 125 mg/L	MIC (Escherichia coli [21]): 1 mg/L
NCC1OC(OC2C(NC(=O)OCc3ccccc3)CC(N)C(O)C2O)C(N)C(O)C1O (stereo unspecified)	> 125 mg/L	125 mg/L	–	> 125 mg/L	> 125 mg/L	–	> 125 mg/L	2 mg/L	–	> 125 mg/L	> 125 mg/L	1 mg/L	–	–	> 125 mg/L	125 mg/L	–	> 125 mg/L	4 mg/L	> 125 mg/L	MIC (Escherichia coli [22]): 125 mg/L; MIC (Pseudomonas aeruginosa [23]): > 125 mg/L; MIC (Pseudomonas aeruginosa [24]): 4 mg/L; MIC (Providencia rettgeri [25]): 125 mg/L; MIC (Escherichia coli [26]): > 125 mg/L; MIC (Providencia rettgeri [27]): 1 mg/L
NCC1OC(OC2C(NC(=O)OCc3ccccc3)CC(N)C(O)C2O)C2NC2C1O (stereo unspecified)	> 125 mg/L	> 125 mg/L	63 mg/L	125 mg/L (≈ 285 µM)	> 125 mg/L	> 125 mg/L	125 mg/L (≈ 285 µM)	–	> 125 mg/L	> 125 mg/L	> 125 mg/L	–	–	–	> 125 mg/L	> 125 mg/L	63 mg/L	> 125 mg/L	–	> 125 mg/L	–
